{"data": "Measurements of several laboratories", "RPS6KA3": "Ribosomal protein S6 kinase alpha-3 (RPS6KA3, Homo sapiens, UniProt P51812)", "RPS6KA3 C-terminal kinase domain": "Ribosomal protein S6 kinase alpha-3, C-terminal kinase domain (RPS6KA3, Homo sapiens, UniProt P51812)", "RPS6KA3 N-terminal kinase domain": "Ribosomal protein S6 kinase alpha-3, N-terminal kinase domain (RPS6KA3, Homo sapiens, UniProt P51812)", "note": "Lines come from different studies, so protocols differ."}
{"SMILES": "Nc1nc(Nc2ccccc2)sc1C(=O)c1c(F)cccc1F", "target": "RPS6KA3", "assay": "enzyme activity, inhibitor", "conditions": "10 µM", "endpoint": "remaining activity", "result": "38%"}
{"SMILES": "CN(C)C1CCN(CC#Cc2nn(C3CCCC3)c3nc(NCc4ccccc4)ncc23)C1 (stereo not drawn)", "target": "RPS6KA3", "assay": "enzyme activity, inhibitor, FRET", "conditions": "0.1 µM", "endpoint": "inhibition", "result": "5%"}
{"SMILES": "CC1CCCN1c1nccc(-c2cnn3ncccc23)n1 (stereo not drawn)", "target": "RPS6KA3 C-terminal kinase domain", "assay": "binding, competition with immobilised ligand", "conditions": "1 µM", "endpoint": "remaining binding", "result": "100%"}
{"SMILES": "Cc1ccc(Nc2nccc(N(C)c3ccc4c(C)n(C)nc4c3)n2)cc1S(N)(=O)=O", "target": "RPS6KA3", "assay": "enzyme activity, inhibitor", "conditions": "0.3 µM", "endpoint": "inhibition", "result": "31%"}
{"SMILES": "CNCc1ccccc1-c1csc([C@H](C)Nc2nc(C)nc3cc(OC)c(OC)cc23)c1", "target": "RPS6KA3 C-terminal kinase domain", "assay": "cell-free assay, competition with immobilised ligand", "conditions": "1 µM", "endpoint": "remaining binding", "result": "78%"}
{"SMILES": "FC(F)c1nc2ccccc2n1-c1nc(N2CCOCC2)nc(N2CCOCC2)n1", "target": "RPS6KA3", "assay": "enzyme activity, inhibitor", "conditions": "10 µM", "endpoint": "remaining activity", "result": "83%"}
{"SMILES": "CN(CCCC(F)(F)F)c1nccc(-c2cnn3ncccc23)n1", "target": "RPS6KA3 N-terminal kinase domain", "assay": "binding, competition with immobilised ligand", "conditions": "1 µM", "endpoint": "remaining binding", "result": "100%"}
{"SMILES": "Cc1sc(C(=O)NC2COC2)cc1-n1cc(NC(=O)Nc2c(F)cccc2Cl)cn1", "target": "RPS6KA3", "assay": "enzyme activity, inhibitor", "conditions": "10 µM", "endpoint": "remaining activity", "result": "73%"}
{"SMILES": "Cn1cncc1C1=CN(c2ncnc3[nH]cnc23)CCS1", "target": "RPS6KA3", "assay": "enzyme activity, inhibitor, radiometric", "conditions": "50 nM", "endpoint": "inhibition", "result": "12.3%"}
{"SMILES": "COc1cc(Nc2cnc(C#N)c(O[C@H](C)CN(C)C)n2)ncc1-c1cnn(C)c1", "target": "RPS6KA3", "assay": "enzyme activity, inhibitor, radiometric", "conditions": "10 µM", "endpoint": "remaining activity", "result": "34%"}
{"SMILES": "CCCOc1ccc([C@@H]2[C@@H](C(=O)O)[C@H](c3ccc4c(c3)OCO4)CN2CC(=O)Nc2c(CC)cccc2CC)cc1", "target": "RPS6KA3 C-terminal kinase domain", "assay": "cell-free assay, competition with immobilised ligand", "conditions": "1 µM", "endpoint": "remaining binding", "result": "76%"}
{"SMILES": "c1ccc(CNc2nc(N3CCOc4ccccc43)nc3c2CCCC3)cc1", "target": "RPS6KA3 N-terminal kinase domain", "assay": "target engagement in cells, inhibitor, chemoproteomics", "conditions": "20 mM", "endpoint": "inhibition", "result": "3.3%"}
{"SMILES": "CN(C)c1nccc(-c2cnc3ncccn23)n1", "target": "RPS6KA3 N-terminal kinase domain", "assay": "binding, competition with immobilised ligand", "conditions": "1 µM", "endpoint": "remaining binding", "result": "70%"}
{"SMILES": "CCN(CC)CCNC(=O)c1c(C)[nH]c(/C=C2\\C(=O)Nc3ccc(F)cc32)c1C", "target": "RPS6KA3", "assay": "cell-free assay", "conditions": "0.5 µM", "endpoint": "remaining signal", "result": "35.5%"}
{"SMILES": "CC(C)(C)c1nc2c(s1)c1nc(N)ncc1c1ccc(NS(=O)(=O)c3c(F)cccc3F)c(F)c12", "target": "RPS6KA3", "assay": "enzyme activity, inhibitor, radiometric", "conditions": "1 µM", "endpoint": "remaining activity", "result": "90%"}
{"SMILES": "FC(F)(F)Oc1cccc(-c2cnc3ccc(-c4ccncc4)nn23)c1", "target": "RPS6KA3", "assay": "enzyme activity, inhibitor, radiometric", "conditions": "5 µM", "endpoint": "activity vs control", "result": "98%"}
{"SMILES": "Cc1cc(NC(=O)c2cccc3cc(-c4cccc5[nH]nc(N)c45)ccc23)ccc1F", "target": "RPS6KA3", "assay": "enzyme activity, inhibitor", "conditions": "0.1 µM", "endpoint": "activity vs control", "result": "131%"}
{"SMILES": "C[C@H](NC(=O)c1cnc2n1[C@](C)(Cc1ccc(C#N)cc1)C(=O)N2c1cc(Cl)c(F)c(Cl)c1)C(=O)NC1(c2ccccn2)CC1", "target": "RPS6KA3 C-terminal kinase domain", "assay": "cell-free assay, competition with immobilised ligand", "conditions": "1 µM", "endpoint": "remaining binding", "result": "100%"}
{"SMILES": "O=C(Nc1cnn(-c2csc(C(=O)NC3COC3)c2)c1)Nc1ccccc1Cl", "target": "RPS6KA3", "assay": "enzyme activity, inhibitor", "conditions": "5 µM", "endpoint": "remaining activity", "result": "101%"}
{"SMILES": "Cc1ccc(C(=O)NCc2ccsc2)cc1C#Cc1cn(C(C)C)c2ncnc(N)c12", "target": "RPS6KA3", "assay": "enzyme activity, inhibitor", "conditions": "1 µM", "endpoint": "activity vs control", "result": "92%"}
{"SMILES": "N[C@H]1CCN(c2nccc(-c3cnn4ncccc34)n2)C1", "target": "RPS6KA3 C-terminal kinase domain", "assay": "binding, competition with immobilised ligand", "conditions": "1 µM", "endpoint": "remaining binding", "result": "40%"}
{"SMILES": "COc1cc2ncnc(Nc3ccc(Oc4ccccc4)cc3C)c2cc1OC", "target": "RPS6KA3", "assay": "enzyme activity, inhibitor", "conditions": "1 µM", "endpoint": "inhibition", "result": "-8%"}
{"SMILES": "COc1ccc2c(c1)O[C@@H](c1ccc(OC)c(OC)c1)C[C@H]2NC(=O)C1(c2ccc3c(c2)OC(F)(F)O3)CC1", "target": "RPS6KA3 C-terminal kinase domain", "assay": "cell-free assay, competition with immobilised ligand", "conditions": "1 µM", "endpoint": "remaining binding", "result": "100%"}
{"SMILES": "CCCS(=O)(=O)Nc1ccc(F)c(C(=O)c2c[nH]c3ncc(-c4ccc(Cl)cc4)cc23)c1F", "target": "RPS6KA3", "assay": "enzyme activity, inhibitor", "conditions": "1 µM", "endpoint": "inhibition", "result": "< 10%"}
{"SMILES": "Nc1ncnc2occ(-c3ccc(NC(=O)Nc4cc(C(F)(F)F)ccc4F)cc3)c12", "target": "RPS6KA3 C-terminal kinase domain", "assay": "cell-free assay, inhibitor", "conditions": "20 µM", "endpoint": "remaining signal", "result": "100%"}
{"SMILES": "C[C@@H]1CCN(C(=O)CC#N)C[C@@H]1N(C)c1ncnc2[nH]ccc12", "target": "RPS6KA3", "assay": "cell-free assay, inhibitor", "conditions": "0.5 µM", "endpoint": "remaining signal", "result": "97%"}
{"SMILES": "CN(c1nccc(-c2cnn3ncccc23)n1)C1CC1", "target": "RPS6KA3 N-terminal kinase domain", "assay": "binding, competition with immobilised ligand", "conditions": "1 µM", "endpoint": "remaining binding", "result": "100%"}
{"SMILES": "CNc1cccc2cc(C(=O)Nc3ccc(C(=O)O)cc3)c(=O)[nH]c12", "target": "RPS6KA3", "assay": "enzyme activity, inhibitor", "conditions": "10 µM", "endpoint": "inhibition", "result": "2.2%"}
{"SMILES": "C[C@@H]1CCN(c2nccc(-c3cnn4ncccc34)n2)C1", "target": "RPS6KA3 C-terminal kinase domain", "assay": "binding, competition with immobilised ligand", "conditions": "1 µM", "endpoint": "remaining binding", "result": "98%"}
{"SMILES": "CCOc1cc(-c2nncn2C)ccc1Nc1ncc2cc(C)nc(NCC(C)(C)C)c2n1", "target": "RPS6KA3", "assay": "enzyme activity, inhibitor, FRET", "conditions": "1 µM", "endpoint": "inhibition", "result": "18%"}
{"SMILES": "O=C1Nc2ccc(Cl)cc2C1=Cc1cc(Cl)c(O)c(Cl)c1", "target": "RPS6KA3", "assay": "cell-free assay", "conditions": "0.5 µM", "endpoint": "remaining signal", "result": "96%"}
{"SMILES": "CC/C(=N\\NC(=O)NCc1cccc(O)c1)c1ccc(O)c(C)c1O", "target": "RPS6KA3", "assay": "enzyme activity, inhibitor", "conditions": "0.1 µM", "endpoint": "inhibition", "result": "79.5%"}
{"SMILES": "Cc1nc(N2CC[C@@H](O)C2)ncc1-c1cc(C(F)(F)F)cc2[nH]ncc12", "target": "RPS6KA3 C-terminal kinase domain", "assay": "binding, competition with immobilised ligand", "conditions": "1 µM", "endpoint": "remaining binding", "result": "58%"}
{"SMILES": "COc1cc(/C=C/C(=O)CC(=O)/C=C/c2ccc(O)c(OC)c2)ccc1O", "target": "RPS6KA3", "assay": "enzyme activity, inhibitor", "conditions": "1 µM", "endpoint": "activity vs control", "result": "66%"}
{"SMILES": "CNc1cc(Oc2cc(C(=O)Nc3cc(N4CCN(C)CC4)cc(C(F)(F)F)c3)ccc2C)ncn1", "target": "RPS6KA3 C-terminal kinase domain", "assay": "target engagement in cells, inhibitor, chemoproteomics", "system": "Huh-7", "conditions": "1 µM", "endpoint": "inhibition", "result": "-50.6%"}
{"SMILES": "COCCOc1nc(-c2ccc(Cl)nc2)nc2c1CN(C(=O)c1ncn3ccccc13)CC2", "target": "RPS6KA3 N-terminal kinase domain", "assay": "cell-free assay, competition with immobilised ligand", "conditions": "0.1 µM", "endpoint": "remaining binding", "result": "100%"}
{"SMILES": "Clc1ccc(Nc2nnc(Cc3ccncc3)c3ccccc23)cc1", "target": "RPS6KA3", "assay": "cell-free assay", "conditions": "0.5 µM", "endpoint": "remaining signal", "result": "101%"}
{"SMILES": "F[C@@H]1CCN(c2nccc(-c3cnn4ncccc34)n2)C1", "target": "RPS6KA3 C-terminal kinase domain", "assay": "binding, competition with immobilised ligand", "conditions": "1 µM", "endpoint": "remaining binding", "result": "100%"}
{"SMILES": "CC1=C(C#N)[C@@H](c2ccc3[nH]nc(C)c3c2)C(C#N)=C(c2ccc(Cl)cc2)N1", "target": "RPS6KA3 C-terminal kinase domain", "assay": "cell-free assay, competition with immobilised ligand", "conditions": "1 µM", "endpoint": "remaining binding", "result": "86.2%"}
{"SMILES": "CNC(=O)c1cc(Oc2ccc(NC(=O)Nc3ccc(Cl)c(C(F)(F)F)c3)cc2)ccn1", "target": "RPS6KA3", "assay": "enzyme activity, inhibitor", "conditions": "0.3 µM", "endpoint": "inhibition", "result": "22%"}
{"SMILES": "COc1ccc2c(O[C@@H]3C[C@H]4C(=O)N[C@]5(C(=O)O)CC5/C=C\\CCCCC[C@H](NC(=O)OC5CCCC5)C(=O)N4C3)cc(-c3csc(NC(=O)C(C)C)n3)nc2c1C (stereo partly drawn)", "target": "RPS6KA3 N-terminal kinase domain", "assay": "cell-free assay, competition with immobilised ligand", "conditions": "1 µM", "endpoint": "remaining binding", "result": "100%"}
{"SMILES": "Cc1ccc(C(=O)Nc2ccc(CN3CCN(C)CC3)c(C(F)(F)F)c2)cc1C#Cc1cnc2cccnn12", "target": "RPS6KA3", "assay": "enzyme activity, inhibitor", "conditions": "23.5 nM", "endpoint": "remaining activity", "result": "93%"}
